Laboratory results reported in ChEMBL document CHEMBL1124795, “Synthesis and cytotoxicity of deoxyadenosine analogues: isomer distribution in the sodium salt glycosylation of 2,6-disubstituted purines” (J Med Chem, 1990).
The source made the active and inactive calls. No cut-off for these calls is given here.

How the values were obtained:
B-95-8 cell line [1] = test: In vitro toxicity which caused 50% decrease in [14C]- leucine incorporation by the B-95-8 cells in culture.; assay type: functional, Callitrichidae; settings: Saguinus oedipus, read-out: ID50 (the source's name)
In short: (§1)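 Cells seeded at 10⁴ per well and exposed to compounds for 3 days in RPMI 1640 with 10% fetal calf serum, glutamine and antibiotics, at 37 °C under 5% CO₂. [¹⁴C]-L-leucine (0.5 μCi/mL) was present for the final 24 h. Protein was precipitated with 0.2 N perchloric acid, collected on glass-fibre filters and scintillation-counted. ID50 (μM, 50% drop in incorporation) was read from triplicate dose-response curves.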

HL-60 [2] = test: In vitro toxicity which caused 50% decrease in [14C]- leucine incorporation by the HL-60 cells in culture.; assay type: functional; settings: Homo sapiens, read-out: ID50 (the source's name); in short: as §1
MOLT-4 [3] = test: (§2) In vitro toxicity which caused 50% decrease in [14C]- leucine incorporation by the MOLT-4 cells in culture.; assay type: functional; settings: Homo sapiens, read-out: ID50 (the source's name); in short: as §1
NALL-1 [4] = test: (§3) In vitro toxicity which caused 50% decrease in [14C]- leucine incorporation by the NALL-1 cells in culture.; assay type: functional; settings: Homo sapiens, read-out: ID50 (the source's name); in short: as §1
PHA-Ly [5] = test: In vitro toxicity which caused 50% decrease in [14C]- leucine incorporation by the PHA-LY cells in culture.; assay type: functional; settings: Homo sapiens, read-out: ID50 (the source's name); in short: as §1
Raji [6] = test: (§4) In vitro toxicity which caused 50% decrease in [14C]- leucine incorporation by the Raji cells in culture.; assay type: functional; settings: Homo sapiens, read-out: ID50 (the source's name); in short: as §1
U-937 [7] = test: (§5) In vitro toxicity which caused 50% decrease in [14C]- leucine incorporation by the U-937 cells in culture.; assay type: functional; settings: Homo sapiens, read-out: ID50 (the source's name); in short: as §1
K562 [8] = test: In vitro toxicity which caused 50% decrease in [14C]- leucine incorporation by the K-562 cells in culture.; assay type: functional; settings: Homo sapiens, read-out: ID50 (the source's name); in short: as §1
B-95-8 cell line [9] = test: In vitro toxicity which caused 50% decrease in [14C]- leucine incorporation by the B-95-8 cells in culture at 40 uM; IN-Inactive; assay type: functional, cell-based; in short: as §1
HL-60 [10] = test: In vitro toxicity which caused 50% decrease in [14C]- leucine incorporation by the HL-60 cells in culture at 40 uM; IN-Inactive; assay type: functional, cell-based; settings: Homo sapiens; in short: as §1
K562 [11] = test: In vitro toxicity which caused 50% decrease in [14C]- leucine incorporation by the K-562 cells in culture at 40 uM; IN-Inactive; assay type: functional, cell-based; settings: Homo sapiens; in short: as §1
MOLT-4 [12] = test: In vitro toxicity which caused 50% decrease in [14C]- leucine incorporation by the MOLT-4 cells in culture at 40 uM; IN-Inactive; assay type: functional, cell-based; settings: Homo sapiens; in short: as §1
NALL-1 [13] = test: In vitro toxicity which caused 50% decrease in [14C]- leucine incorporation by the NALL-1 cells in culture at 40 uM; IN-Inactive; assay type: functional, cell-based; settings: Homo sapiens; in short: as §1
PHA-Ly [14] = test: In vitro toxicity which caused 50% decrease in [14C]- leucine incorporation by the PHA-LY cells in culture at 40 uM; IN-Inactive; assay type: functional, cell-based; settings: Homo sapiens; in short: as §1
Raji [15] = test: In vitro toxicity which caused 50% decrease in [14C]- leucine incorporation by the Raji cells in culture at 40 uM; IN-Inactive; assay type: functional, cell-based; settings: Homo sapiens; in short: as §1
U-937 [16] = test: In vitro toxicity which caused 50% decrease in [14C]- leucine incorporation by the U-937 cells in culture at 40 uM; IN-Inactive; assay type: functional, cell-based; settings: Homo sapiens; in short: as §1
MOLT-4 [17] = test: as §2; assay type: cell-based; settings: human, read-out: ID50 (the source's name); in short: as §1
NALL-1 [18] = test: as §3; assay type: cell-based; settings: human, read-out: ID50 (the source's name); in short: as §1
Raji [19] = test: as §4; assay type: cell-based; settings: human, read-out: ID50 (the source's name); in short: as §1
U-937 [20] = test: as §5; assay type: cell-based; settings: human, read-out: ID50 (the source's name); in short: as §1

Row | Compound | IC50 (B-95-8 cell line [1]) | IC50 (HL-60 [2]) | IC50 (MOLT-4 [3]) | IC50 (NALL-1 [4]) | IC50 (PHA-Ly [5]) | IC50 (Raji [6]) | IC50 (U-937 [7]) | IC50 (K562 [8]) | ID50 (B-95-8 cell line [9]) | ID50 (HL-60 [10]) | ID50 (K562 [11]) | ID50 (MOLT-4 [12]) | ID50 (NALL-1 [13]) | ID50 (PHA-Ly [14]) | ID50 (Raji [15]) | ID50 (U-937 [16]) | CC50 (MOLT-4 [17]) | CC50 (NALL-1 [18]) | CC50 (Raji [19]) | CC50 (U-937 [20])
1 | CSc1nc(N(C)C)c2ncn([C@@H]3C[C@@H](O)[C@H](CO)O3)c2n1 | 116 µM | > 300 µM | 172 µM | 188 µM | 260 µM | 233 µM | 126 µM | > 300 µM |  |  |  |  |  |  |  |  |  |  |  | 
2 | CN(C)c1nc(Br)nc2c1ncn2[C@@H]1C[C@@H](O)[C@H](CO)O1 | > 300 µM | > 300 µM | > 300 µM | 290 µM | 88 µM | > 300 µM | 164 µM | > 300 µM |  |  |  |  |  |  |  |  |  |  |  | 
3 | CN(C)c1nc(N(C)C)c2ncn([C@@H]3C[C@@H](O)[C@H](CO)O3)c2n1 |  |  |  |  |  |  |  |  | inactive | inactive | inactive | inactive | inactive | inactive | inactive | inactive |  |  |  | 
4 | CN(C)c1nc(N)c2ncn([C@@H]3C[C@@H](O)[C@H](CO)O3)c2n1 | 182 µM | > 300 µM | > 300 µM | > 300 µM | > 300 µM | 125 µM | > 300 µM | > 300 µM |  |  |  |  |  |  |  |  |  |  |  | 
5 | CNc1nc(Br)nc2c1ncn2[C@@H]1C[C@@H](O)[C@H](CO)O1 | 253 µM | 143 µM | 177 µM | 230 µM | 30 µM | 80 µM | 140 µM | 110 µM |  |  |  |  |  |  |  |  |  |  |  | 
6 | CSc1nc(SC)c2ncn([C@@H]3C[C@@H](O)[C@H](CO)O3)c2n1 | 225 µM | > 300 µM | 141 µM | 173 µM | 167 µM | 170 µM | > 300 µM | > 300 µM |  |  |  |  |  |  |  |  |  |  |  | 
7 | Nc1nc(Br)nc2c1ncn2[C@@H]1C[C@@H](O)[C@H](CO)O1 | 6 µM | 41 µM |  |  | 1.6 µM |  |  | 83 µM |  |  |  |  |  |  |  |  | 3.2 µM | 12 µM | 0.7 µM | 0.8 µM
8 | CNc1nc(SC)nc2c1ncn2[C@@H]1C[C@@H](O)[C@H](CO)O1 | > 300 µM | > 300 µM | > 300 µM | 186 µM | 81 µM | > 300 µM | > 300 µM | > 300 µM |  |  |  |  |  |  |  |  |  |  |  | 
9 | CSc1nc(N)c2ncn([C@@H]3C[C@@H](O)[C@H](CO)O3)c2n1 | > 300 µM | > 300 µM | > 300 µM | 96 µM | 82 µM | 107 µM | > 300 µM | > 300 µM |  |  |  |  |  |  |  |  |  |  |  | 
